From ChEMBL document CHEMBL1800048, “Gambogic acid, a natural product inhibitor of Hsp90” (J Nat Prod, 2011)
Active and inactive are the calls of the source. No cut-off for these calls is given here.

Experiments:
[1] = target: T1, Hsp90 co-chaperone Cdc37 (Homo sapiens) (UniProt Q16543); conditions: 100 uM
T1 sequence (whole entry): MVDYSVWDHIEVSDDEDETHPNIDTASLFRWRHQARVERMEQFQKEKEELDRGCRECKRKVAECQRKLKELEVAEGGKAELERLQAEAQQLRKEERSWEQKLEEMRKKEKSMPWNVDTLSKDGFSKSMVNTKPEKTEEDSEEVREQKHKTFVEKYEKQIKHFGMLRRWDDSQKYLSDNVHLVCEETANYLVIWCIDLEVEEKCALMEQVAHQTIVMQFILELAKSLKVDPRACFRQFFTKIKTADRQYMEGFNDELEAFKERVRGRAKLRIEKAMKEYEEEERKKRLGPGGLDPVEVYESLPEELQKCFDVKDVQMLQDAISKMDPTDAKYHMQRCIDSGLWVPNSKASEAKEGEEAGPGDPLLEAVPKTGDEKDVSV

[2] = Inhibition of Hsp90-mediated [35S]His-tagged HRI maturation in heme-deficient reticulocyte lysate at 100 uM after 45 mins by SDS-PAGE and autoradiography
Procedure, shortened: (§1)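 [35S]His-tagged wild-type HRI was made by transcription-translation in reticulocyte lysate. Compound or 4% v/v DMSO was added at 20 min, followed by 10 min more. Samples were diluted into 7 volumes of heme-deficient lysate holding the same compound concentration; hemin-supplemented (20 µM) lysate was the reference. After 45 min, HRI was captured on Ni-NTA on ice for 1 h. Maturation was scored by mobility shift on SDS-PAGE and autoradiography.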

[3] = Effect on [35S]His-tagged HRI stability in heme-deficient reticulocyte lysate assessed as loss of [35S]His-tagged HRI at 100 uM after 45 mins by SDS-PAGE and autoradiography
[4] = Inhibition of Hsp90-dependent refolding of luciferase in reticulocyte lysate by microplate reader
[5] = target: Hsp90 co-chaperone Cdc37 (Homo sapiens) (UniProt Q16543); conditions: 20 mM
[6] = Inhibition of Hsp90-mediated [35S]His-tagged HRI maturation in heme-deficient reticulocyte lysate at 20 mM after 45 mins by SDS-PAGE and autoradiography
Procedure, shortened: (§2)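 Wild-type [35S]His-tagged HRI made by coupled transcription-translation in reticulocyte lysate with [35S]methionine. Compound or DMSO (4% v/v) added after 20 min, then 10 min more. Sample diluted into 7 volumes of heme-deficient lysate (hemin 20 µM as reference) holding the same compound level, 45 min. HRI pulled down on NTA-Ni resin, 1 h on ice. SDS-PAGE and autoradiography; mobility shift and band densitometry as % of minus-heme control.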

[7] = Effect on [35S]His-tagged HRI stability in heme-deficient reticulocyte lysate assessed as loss of [35S]His-tagged HRI at 20 mM after 45 mins by SDS-PAGE and autoradiography; procedure, shortened: as §2
[8] = Inhibition of Hsp90-mediated [35S]His-tagged HRI maturation in heme-deficient reticulocyte lysate at 4 mM after 45 mins by SDS-PAGE and autoradiography; procedure, shortened: as §2
[9] = Effect on [35S]His-tagged HRI stability in heme-deficient reticulocyte lysate assessed as loss of [35S]His-tagged HRI at 4 mM after 45 mins by SDS-PAGE and autoradiography; procedure, shortened: as §2
[10] = Inhibition of Hsp90-mediated [35S]His-tagged HRI maturation in heme-deficient reticulocyte lysate at 400 uM after 45 mins by SDS-PAGE and autoradiography; procedure, shortened: as §1
[11] = Effect on [35S]His-tagged HRI stability in heme-deficient reticulocyte lysate assessed as loss of [35S]His-tagged HRI at 400 uM after 45 mins by SDS-PAGE and autoradiography
[12] = target: T1, Hsp90 co-chaperone Cdc37 (Homo sapiens); test: Inhibition of Cdc37 interaction with heme-regulated [35S]His-tagged eIF2alpha K199R mutant kinase in reticulocyte lysate assessed as coadsorbed Cdc37 at 80 uM after 40 mins by SDS-PAGE and Western blot analysis
Procedure, shortened: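 His-tagged kinase-dead HRI K199R made by TnT in reticulocyte lysate with [35S]methionine. After 10 min of synthesis, compound or DMSO (4% v/v) added, then 40 min more. Immunoadsorbed with anti-His-tag antibody on anti-mouse-IgG agarose. Washed four times in 10 mM PIPES pH 7.2, 100 mM NaCl. Co-adsorbed Hsp90, Hsp70 and Cdc37 read by SDS-PAGE and Western blot; plasmid-free lysate as nonspecific control.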

[13] = Inhibition of Hsp90-mediated [35S]His-tagged HRI maturation in heme-deficient reticulocyte lysate at 80 uM after 45 mins by SDS-PAGE and autoradiography; procedure, shortened: as §2
[14] = Effect on [35S]His-tagged HRI stability in heme-deficient reticulocyte lysate assessed as loss of [35S]His-tagged HRI at 80 uM after 45 mins by SDS-PAGE and autoradiography; procedure, shortened: as §2
Heat shock protein HSP90 [15] = target: T2, Heat shock protein HSP90 (Homo sapiens, UniProt P07900+P08238); test: Inhibition of Hsp90 in human SKBR3 cells assessed as induction of Hsp90 expression after 36 hrs by Western blot analysis; format: cell-based; conditions: SK-BR-3
Procedure, shortened: (§3)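 Cells (1×10^6 per dish) were attached overnight, then exposed to the compound for 36 h. […] Extracts (10 µg protein) were Western blotted for Her2, Akt, Raf-1, Hsp90 and Hsp70, with actin as loading control.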

Heat shock protein HSP90 [16] = target: T2, Heat shock protein HSP90; test: Inhibition of Hsp90 in human MCF7 cells assessed as Raf degradation after 36 hrs by Western blot analysis; format: cell-based; procedure, shortened: as §3
Heat shock protein HSP90 [17] = target: T2, Heat shock protein HSP90; test: Inhibition of Hsp90 in human SKBR3 cells assessed as Raf degradation after 36 hrs by Western blot analysis; format: cell-based; conditions: SK-BR-3; procedure, shortened: as §3
Heat shock protein HSP90 [18] = target: T2, Heat shock protein HSP90; test: Inhibition of Hsp90 in human MCF7 cells assessed as induction of Hsp70 expression after 36 hrs by Western blot analysis; format: cell-based; procedure, shortened: as §3
Heat shock protein HSP90 [19] = target: T2, Heat shock protein HSP90; test: Inhibition of Hsp90 in human SKBR3 cells assessed as induction of Hsp70 expression after 36 hrs by Western blot analysis; format: cell-based; conditions: SK-BR-3; procedure, shortened: as §3
Heat shock protein HSP90 [20] = target: T2, Heat shock protein HSP90; test: Inhibition of Hsp90 in human MCF7 cells assessed as Akt degradation after 36 hrs by Western blot analysis; format: cell-based; procedure, shortened: as §3
Heat shock protein HSP90 [21] = target: T2, Heat shock protein HSP90; test: Inhibition of Hsp90 in human SKBR3 cells assessed as Akt degradation after 36 hrs by Western blot analysis; format: cell-based; conditions: SK-BR-3; procedure, shortened: as §3
[22] = target: T1, Hsp90 co-chaperone Cdc37 (Homo sapiens); conditions: 50 uM
[23] = Inhibition of Hsp90-mediated [35S]His-tagged HRI maturation in heme-deficient reticulocyte lysate at 50 uM after 45 mins by SDS-PAGE and autoradiography; procedure, shortened: as §1
[24] = Effect on [35S]His-tagged HRI stability in heme-deficient reticulocyte lysate assessed as loss of [35S]His-tagged HRI at 50 uM after 45 mins by SDS-PAGE and autoradiography
Heat shock protein HSP90 [25] = target: T2, Heat shock protein HSP90; test: Binding affinity to human full length Hsp90 expressed in insect Sf9 cells by SPR analysis
Procedure, shortened: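 Full-length human Hsp90β from baculovirus-infected Sf9 cells was amine-coupled by EDC/NHS to a carboxyl SPR chip (about 2000 RU). Compound at 1.0–50 µM was injected in 10 mM PIPES pH 7.4, 300 mM NaCl, 2% DMSO at 15 µL/min, 25 °C. Measured in triplicate; ka, kd and KD were derived from curve fits.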

Heat shock protein HSP90 [26] = target: T2, Heat shock protein HSP90; test: Binding affinity to human Hsp90 C-terminal domain (531 to 732) expressed in Escherichia coli DE-3cstar cells by SPR analysis
Procedure, shortened: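 Hsp90 N-terminal (aa 1–241) or C-terminal (aa 531–732) domain was expressed in E. coli, Ni-NTA purified, His-tag TEV-cleaved, then gel-filtered and biotinylated for SPR. Analyte was injected in 10 mM PIPES pH 7.4, 300 mM NaCl, 2% DMSO at 15 µL/min, 25 °C. […] Triplicates; ka, kd and KD were derived from fits.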

HeLa = test: Antiproliferative activity against human HeLa cells assessed as inhibition of cell growth after 72 hrs by cell titer 96 assay; format: functional
Procedure, shortened: (§4)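 Cells seeded at 2000/well and left to attach overnight. HeLa was grown in MEM with non-essential amino acids, 2 mM glutamine and 10% FBS. SkBr3 was grown in DMEM/F12 (1:1) with penicillin/streptomycin and 10% FBS. Varying compound concentrations or 1% DMSO vehicle were added for 72 h at 37 °C. Tetrazolium reagent was added for 1 h, then A490 read; viability expressed as % of DMSO wells.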

SK-BR-3 = test: Antiproliferative activity against human SKBR3 cells assessed as inhibition of cell growth after 72 hrs by cell titer 96 assay; format: functional; conditions: SK-BR-3, 72 h; procedure, shortened: as §4
Heat shock protein HSP90 [27] = target: T2, Heat shock protein HSP90; test: Inhibition of Hsp90 in human HeLa cells assessed as Her2 degradation at 0.01 to 20 uM after 36 hrs by Western blot analysis; format: cell-based; procedure, shortened: as §3
Heat shock protein HSP90 [28] = target: T2, Heat shock protein HSP90; test: Inhibition of Hsp90 in human MCF7 cells assessed as Her2 degradation after 36 hrs by Western blot analysis; format: cell-based; procedure, shortened: as §3
Heat shock protein HSP90 [29] = target: T2, Heat shock protein HSP90; test: Inhibition of Hsp90 in human HeLa cells assessed as Raf degradation at 0.01 to 20 uM after 36 hrs by Western blot analysis; format: cell-based; procedure, shortened: as §3
Heat shock protein HSP90 [30] = target: T2, Heat shock protein HSP90; test: Inhibition of Hsp90 in human SKBR3 cells assessed as Her2 degradation after 36 hrs by Western blot analysis; format: cell-based; conditions: SK-BR-3
Procedure, shortened: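 SkBr3 cells (1×10^6 per dish) were attached overnight, then exposed to the compound for 36 h. […] Her2 was Western blotted from 1 µg extract protein, with actin as loading control.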

Heat shock protein HSP90 [31] = target: T2, Heat shock protein HSP90; test: Inhibition of Hsp90 in human HeLa cells assessed as Akt degradation at 0.01 to 20 uM by Western blot analysis; format: cell-based; procedure, shortened: as §3
Heat shock protein HSP90 [32] = target: T2, Heat shock protein HSP90; test: Inhibition of Hsp90 in human MCF7 cells assessed as induction of Hsp90 expression after 36 hrs by Western blot analysis; format: cell-based; procedure, shortened: as §3
Heat shock protein HSP90 [33] = target: T2, Heat shock protein HSP90; test: Binding affinity to human Hsp90 N-terminal domain (1 to 241) expressed in Escherichia coli DE-3 Star cells by SPR analysis
Heat shock protein HSP90 [34] = target: T2, Heat shock protein HSP90; test: Binding affinity to human Hsp90 N-terminal domain (1 to 241) expressed in Escherichia coli DE-3 Star cells by SPR analysis in presence of 20 uM geldanamycin

Compound: CC1=C(O)C(=O)C=C2C1=CC=C1[C@@]2(C)CC[C@@]2(C)[C@@H]3C[C@](C)(C(=O)O)CC[C@]3(C)CC[C@]12C [CELASTROL]
- Activity [1]: inactive
- inhibition [2]: Active
- Activity [3]: 40%
- IC50 [4]: 20 µM

Compound: SODIUM MOLYBDATE
- Activity [5]: Active
- inhibition [6]: Active
- Activity [7]: 10%

Compound: CO[C@@H]1[C@@H](OC(N)=O)[C@@H](O)[C@H](Oc2ccc3c(O)c(NC(=O)c4ccc(O)c(CC=C(C)C)c4)c(=O)oc3c2C)OC1(C)C
- inhibition [8]: Active
- Activity [9]: 90%

Compound: CO[C@H]1[C@H](OC(=O)c2ccc(C)[nH]2)[C@H](O)[C@@H](Oc2ccc3c(O)c(NC(=O)c4c[nH]c(C(=O)Nc5c(O)c6ccc(O[C@H]7OC(C)(C)[C@@H](OC)[C@H](OC(=O)c8ccc(C)[nH]8)[C@@H]7O)c(C)c6oc5=O)c4C)c(=O)oc3c2C)OC1(C)C
- inhibition [10]: Active
- Activity [11]: 80%

Compound: COC1=C2C[C@@H](C)C[C@H](OC)[C@H](O)[C@@H](C)/C=C(\C)[C@H](OC(N)=O)[C@@H](OC)/C=C\C=C(/C)C(=O)NC(=CC1=O)C2=O
- Activity [12]: Active
- inhibition [13]: Active
- Activity [14]: 0%

Compound: CC(C)=CCC[C@]1(C)C=Cc2c(O)c3c(c(CC=C(C)C)c2O1)O[C@]12C(=C[C@@H]4C[C@H]1C(C)(C)O[C@@]2(C/C=C(/C)C(=O)O)C4=O)C3=O [GAMBOGIC ACID]
- inhibition (Heat shock protein HSP90 [15]): Dose-dependent effect
- inhibition (Heat shock protein HSP90 [16]): Dose-dependent effect
- inhibition (Heat shock protein HSP90 [17]): Dose-dependent effect
- inhibition (Heat shock protein HSP90 [18]): Dose-dependent effect
- inhibition (Heat shock protein HSP90 [19]): Dose-dependent effect
- inhibition (Heat shock protein HSP90 [20]): Dose-dependent effect
- inhibition (Heat shock protein HSP90 [21]): Dose-dependent effect
- Activity [22]: inactive
- inhibition [23]: inactive
- Activity [24]: 10%
- Kd (Heat shock protein HSP90 [25]): 9.8 µM
- Activity (Heat shock protein HSP90 [26]): inactive
- IC50 [4]: 2 µM
- GI50 (HeLa): 1.5 µM
- GI50 (SK-BR-3): 0.8 µM
- inhibition (Heat shock protein HSP90 [27]): Active
- inhibition (Heat shock protein HSP90 [28]): Dose-dependent effect
- inhibition (Heat shock protein HSP90 [29]): Active
- inhibition (Heat shock protein HSP90 [30]): Dose-dependent effect
- inhibition (Heat shock protein HSP90 [31]): Active
- inhibition (Heat shock protein HSP90 [32]): Dose-dependent effect
- Kd (Heat shock protein HSP90 [33]): 7.6 µM
- Kd (Heat shock protein HSP90 [34]): 7 µM
